This is an account of results in PubChem BioAssay AID504907 (The Scripps Research Institute Molecular Screening Center, 2011).

For the assay, the target named is Glucose-6-phosphatase catalytic subunit 1 (Homo sapiens) (UniProt P35575). The experiment in a line: endogenous G6PC mRNA suppression, late-stage follow-up, mechanism study for RORA inverse agonist project, cell-based, real-time PCR, fluorescence, assay provider (AID 504907). The following applies: HepG2 G6PC mRNA RT-qPCR, 20 h, at 10 µM, stronger effect = lower value. An outline of the steps:
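System: HepG2 human hepatoma cells, endogenous G6Pase (G6PC) transcript | Compound dosing: One nominal dose of 10 µM | Timing: 20 h compound exposure of HepG2 cells | Technique: SYBR Green real-time RT-PCR of G6Pase mRNA | Evaluation: Mean fold change in G6Pase mRNA relative to vehicle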
(In general: Quantitative PCR measures a nucleic acid by following its amplification.)

Each structure is given as a SMILES string.

Chain of Glucose-6-phosphatase catalytic subunit 1 (Homo sapiens) (P35575 whole entry, looked up): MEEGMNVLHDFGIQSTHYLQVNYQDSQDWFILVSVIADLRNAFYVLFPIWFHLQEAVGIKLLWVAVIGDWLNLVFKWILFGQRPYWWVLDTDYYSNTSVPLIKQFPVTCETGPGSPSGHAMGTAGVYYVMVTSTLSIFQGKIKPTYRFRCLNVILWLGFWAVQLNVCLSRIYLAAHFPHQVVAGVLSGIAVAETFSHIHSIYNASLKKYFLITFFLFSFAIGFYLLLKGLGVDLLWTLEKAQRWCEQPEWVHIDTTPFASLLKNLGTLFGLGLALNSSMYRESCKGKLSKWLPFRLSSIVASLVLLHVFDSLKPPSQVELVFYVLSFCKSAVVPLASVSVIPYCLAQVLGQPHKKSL

In the case of `O=S(=O)(Nc1ccc(C(O)(C(F)(F)F)C(F)(F)F)cc1)c1cccs1`, the relative mRNA level stood at 0.279 (with RORA + RORG siRNA) and 0.676 (with control siRNA).
